Test results: ChEMBL document CHEMBL1932934, “Cyclosulfamide-based derivatives as inhibitors of noroviruses” (Eur J Med Chem, 2012)

Legend:
Norovirus = assay: Antiviral activity against Norovirus infected in human HG23 cells assessed as inhibition of viral replication after 24 hrs by quantitative RT-PCR analysis; assay type: functional; conditions: HG23, 24 h, read-out: ED50 (the source's name)
[1] = Cytotoxicity against human HG23 cells after 48 hrs; assay type: cell-based; conditions: read-out: TD50
Outline: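 Cytotoxicity in Norwalk virus replicon-harboring HG23 cells exposed to compound for 48 hr, measured with a commercial cell cytotoxicity assay kit. The median toxic dose (TD50) was calculated from the readout.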

[2] = Therapeutic index, ratio of TD50 for human HG23 cells to ED50 for Norovirus infected in human HG23 cells; assay type: cell-based; conditions: read-out: Ratio TD50/ED50
Outline: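 Index computed as TD50 divided by ED50, both in NV replicon-harboring HG23 cells. TD50 came from a cytotoxicity assay kit after 48 hr of treatment.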

Row | SMILES | EC50 (Norovirus) [µM] | CC50 at 48 h [1] [µM] | selectivity ratio [2]
1 | O=S1(=O)N(CCN2CCCCC2)CCN1Cc1cccc(Oc2ccccc2)c1 | 4.7 | 12.3 | 
2 | O=S1(=O)N(CCN2CCN(Cc3cccc(Oc4ccccc4)c3)S2(=O)=O)CCN1Cc1cccc(Oc2ccccc2)c1 | 1.5 | 8.5 | 
3 | O=S1(=O)N(CCN2CCN(CCN3CCN(Cc4cccc(Oc5ccccc5)c4)S3(=O)=O)CC2)CCN1Cc1cccc(Oc2ccccc2)c1 | 0.4 | 5.1 | 
4 | O=S1(=O)N(CCN2CCN(Cc3ccccc3)CC2)CCN1Cc1cccc(Oc2ccccc2)c1 | 4.1 | 11.4 | < 10
5 | O=S1(=O)N(CCN2CCNCC2)CCN1Cc1cccc(Oc2ccccc2)c1 | 5.3 | 14.6 | < 10
6 | O=S1(=O)N(CCN2CCOCC2)CCN1Cc1cccc(Oc2ccccc2)c1 | 5.2 | 95.4 | 
7 | COC(=O)C1CCN(CCN2CCN(Cc3cccc(Oc4ccccc4)c3)S2(=O)=O)CC1 | 5.5 | 180 | 
8 | O=C(O)C1CCN(CCN2CCN(Cc3cccc(Oc4ccccc4)c3)S2(=O)=O)CC1 | 9.1 | 210 | 
9 | CCOC(=O)N1CCN(CCN2CCN(Cc3cccc(Oc4ccccc4)c3)S2(=O)=O)CC1 | 5.8 | 13.5 | < 10
10 | O=C(c1ccc(Cl)cc1)N1CCN(CCN2CCN(Cc3cccc(Oc4ccccc4)c3)S2(=O)=O)CC1 | 7.4 | 35.3 | < 10
11 | O=C(c1ccc(F)cc1)N1CCN(CCN2CCN(Cc3cccc(Oc4ccccc4)c3)S2(=O)=O)CC1 | 9.7 | 80.8 | < 10
12 | O=C(c1cccc(Oc2ccccc2)c1)N1CCN(CCN2CCN(Cc3cccc(Oc4ccccc4)c3)S2(=O)=O)CC1 | 6.2 | 32.9 | < 10
13 | O=S(=O)(Cc1ccccc1)N1CCN(CCN2CCN(Cc3cccc(Oc4ccccc4)c3)S2(=O)=O)CC1 | 5.3 | 9.3 | < 10
14 | CS(=O)(=O)N1CCN(CCN2CCN(Cc3cccc(Oc4ccccc4)c3)S2(=O)=O)CC1 | 3.2 | 12.2 | < 10
15 | CCCCS(=O)(=O)N1CCN(CCN2CCN(Cc3cccc(Oc4ccccc4)c3)S2(=O)=O)CC1 | 3.4 | 11.1 | < 10
16 | COC(=O)C1CCN(C(=O)CN2CCN(Cc3cccc(Oc4ccccc4)c3)S2(=O)=O)CC1 | 4.2 | 156 | 39
17 | O=C(O)C1CCN(C(=O)CN2CCN(Cc3cccc(Oc4ccccc4)c3)S2(=O)=O)CC1 | > 10 | 80.5 | 
18 | CCN1CCN(C(=O)CN2CCN(Cc3cccc(Oc4ccccc4)c3)S2(=O)=O)CC1 | 5.5 | 120 | 24
